Drawing on PubChem BioAssay AID624268 (The Scripps Research Institute Molecular Screening Center, 2012), this text covers inhibition for 25 molecules.

Out of some 360,000 compounds screened, about 1,500 (0.42%) were called active.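 The calls were made as follows: active = inhibition above a per-plate cutoff of the control wells' mean inhibition plus 3 SD (cut at about 5.5% in these data); inactive = the rest.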 The full list was thinned out, with actives kept by preference.

The test system of this assay is methionyl-tRNA synthetase (Trypanosoma brucei brucei). The assay can be described thus: inhibition of trypanosome methionyl-tRNA synthetase – biochemical, luminescence, primary screen (AID 624268).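 Also: 0% = DMSO wells median and 100% = median of wells with control inhibitor compound.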 The following applies: purified T. brucei MetRS, ATP depletion, Kinase-Glo luminescence; at 11.9 µM; stronger effect = higher value. In a few lines:
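Measured by: Kinase-Glo luciferase luminescence reporting remaining unconsumed ATP. Material: purified T. brucei MetRS enzyme. Doses: 11.9 µM compound single dose, 0.9% DMSO. Medium: HEPES buffer containing pyrophosphatase, BSA, spermine, DTT. Times: 15 min preincubation, 2 h reaction, all 25 °C. Reagent: methionine, ATP and bulk E. coli tRNA.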
A general note: Kinase-Glo measures the ATP left after a reaction by luminescence.
Take `CCc1c(C)n([O-])c2c([n+]1=O)CCCCC2`: the inhibition was -0.95% (inactive).

Turning to `CCOc1ncccc1C(=O)N(C)CC(=O)Nc1ccc(F)cc1`, the inhibition was -0.63% (inactive).

For `CCCCN1CC(C)(C)[C@H](CC(=O)Nc2ccc(Br)cc2)C1=O`, the inhibition was 0.54% (inactive).

Regarding `CCN(CC)S(=O)(=O)c1ccc2nc(COC(=O)c3n[nH]c4ccccc34)[nH]c2c1`, the inhibition was -0.9% (inactive).

In the case of `O=C(Nc1ccc(Cl)cc1)N1CCc2[nH]c3ccccc3c2C1`, the inhibition was 64.1% (active).

`O=C(NCCN1CCOCC1)Nc1cccc(Cl)c1`: the inhibition was 0.46% (inactive).

For the molecule `CC(C)NC(=O)CSc1ccccc1C(=O)NCc1ccc2c(c1)OCO2`, the inhibition was -0.69% (inactive).

With `CCOc1cc(NC(=S)NCCCN(C)C)c(OCC)cc1NC(=O)C1CC1`, the inhibition is -0.32% (inactive).

Turning to `CC(C)(C)c1ccc(/C=C2\SC(=O)N=C2N)cc1`, the inhibition is 19.9% (active).

Turning to `COc1ccc(-c2[nH]ncc2/C=N/NC(=O)c2cc(Br)ccc2O)c(OC)c1`, the inhibition is 5.88% (active).

As to `O=C(NC(=S)Nc1ccc(S(=O)(=O)Nc2ncccn2)cc1)c1cccc(Br)c1`, the inhibition is 0.66% (inactive).

For `Cc1cc(C(C)(C)C)cc(S(=O)(=O)Nc2ccc(C(=O)O)cc2)c1C`, the inhibition is 0.3% (inactive).

In the case of `CCOc1ccc(C(C(=O)NC2CCCC2)N(C(=O)c2snc(C(N)=O)c2N)C2CCCC2)cc1` (stereo not given), the inhibition is -0.03% (inactive).

Regarding `COC(=O)[C@H](CCSC)NC(=O)Nc1ccc(OC)cc1`, the inhibition was -0.05% (inactive).

For the molecule `O=C(/C=C/c1cccs1)c1cc(Cl)ccc1OC(=O)N1CCOCC1`, the inhibition was -0.94% (inactive).

With `Cc1ccc2[nH]c(=O)c(CN3CCCCC3)c(-c3ccccc3)c2c1`, the inhibition was 2.15% (inactive).

As for `O=C(Cc1ccc(S(=O)(=O)N2CCOCC2)s1)Nc1ccc(Br)c(C(F)(F)F)c1`, the inhibition was 9.17% (active).

`CCc1ccc(S(=O)(=O)NCC(O)COc2ccc(OC)cc2)cc1` (stereo not given): the inhibition is -0.05% (inactive).

On to `COc1ccccc1NS(=O)(=O)N(C)C`, for which the inhibition is -0.33% (inactive).

For `COc1cccc(C(CC(=O)NCCN2CCOCC2)NS(=O)(=O)c2ccc(C)cc2)c1OC` (stereo not given), the inhibition was -0.3% (inactive).

As to `CCN1CCCC1CNC(=O)Cn1cnc2ccc(S(=O)(=O)N3CCC(C)CC3)cc2c1=O` (stereo not given), the inhibition was -0.14% (inactive).

Turning to `CCN(CC(=O)Nc1c(F)cccc1F)C(=O)C1CCC1`, the inhibition is -0.09% (inactive).

Consider `O=C(Nc1ccccc1)c1ccccc1Br`, for which the inhibition is 0.92% (inactive).

On to `CC1(C(=O)NS(=O)(=O)c2cccc(OC(F)F)c2)CCN1C(=O)C1CC1` (stereo not given), for which the inhibition is -0.2% (inactive).

In the case of `Cc1ccc(C2CC(c3cccc(Br)c3)n3nc(N)nc3N2)cc1` (stereo not given), the inhibition is -0.23% (inactive).

Broadly, the inhibition is the drop in the measured response relative to a control, in per cent.
